In publication PMC10362183 (Heliyon, 2023):
Where two headings read alike, the source gives them in different places.

Experiments:
[1] = tested on: P. falciparum (3D7 strain); assay: Antiplasmodial activity, LDH assay; type: cell-based
[2] = tested on: intracellular amastigotes of L. panamensis (MHOM/CO/87/UA140-EGFP strain); assay: Antileishmanial activity on intracellular amastigotes, flow cytometry; type: cell-based
Method in brief: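 U-937 cells (3 × 10^5 cells/mL, RPMI-1640, 0.1 μg/mL PMA) infected with stationary-phase EGFP-transfected promastigotes at 15:1 for 3 h at 34 °C, then washed. After 24 h, test compound was added at 50, 12.5, 3.125 and 0.78 μg/mL for 72 h at 37 °C, 5% CO2. Amphotericin B served as positive control. Detached cells were read by flow cytometry (488/525 nm, 10,000 events). EC50 was by probit from MFI relative to untreated wells. Triplicates, ≥2 independent experiments.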

[3] = tested on: Trypanosoma cruzi (Tulahuen strain transfected with the β-galactosidase gene); assay: Antitrypanosomal activity on intracellular amastigotes, β-galactosidase readout; type: cell-based; conditions: read-out: Trypanosomal CE50; intracellular amastigotes in U-937 cells, 72 h
[4] = tested on: human monocytes (U-937 ATCC CRL-1593.2); assay: Cytotoxic activity, MTT assay on U-937 cells; type: cell-based; conditions: 72 h
Method in brief: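 Exponential-phase cells at 1 × 10^5 cells/mL in RPMI-1640 with 10% FBS. Test compound (200, 50, 12.5, 3.125 μg/mL) was added in PBS with 0.5% DMSO for 72 h at 37 °C, 5% CO2. MTT was then added for 3 h, the reaction stopped with isopropanol/SDS, and absorbance read at 570 nm. Viability was taken relative to untreated cells, with blank subtraction. LC50 was by probit linear regression. Triplicates, ≥2 independent experiments.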

[5] = Electrochemical measurements; type: physicochemical; conditions: cyclical cathodic and anodic currents, low potential range, ACN, TBAB 0.1 M
Method in brief: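 Cyclic voltammetry used a glassy carbon working electrode, Ag/AgCl reference and platinum counter electrode, in acetonitrile with 0.1 M TBAB as supporting electrolyte. The scan ran from −1.5 to 2.5 V at 150 mV/s. p-Quinone was run under the same conditions as experimental control.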

[6] = read-out: Plasmodial CE50, 3D7 strain, 72 h
[7] = read-out: Leishmanial CE50, intracellular amastigotes in U-937 cells, 72 h
[8] = Plasmodium falciparum, 3D7, 72 h, read-out: Plasmodial CE50, 3D7 strain, 72 h
[9] = Leishmania panamensis, U-937, 72 h, read-out: Leishmanial CE50
[10] = Leishmania panamensis, read-out: Antileishmanial activity

Molecule | Cytotoxicity CL50 [4] [µM] | EC50 [1, 8] [µM] | EC50 [2, 9] [µM] | also measured
3-(4-Chlorobenzyl)-4H-thiochromen-4-one 1,1-dioxide [Compound 14c] | 20.81 | – | – | EC50 [1, 6]: 46.7 µM; EC50 ([2]; read-out: Antileishmanial activity, Table 2, own compounds, repeats Table 1): 18.2 µM; EC50 [2, 7]: 18.2 µM; EC50 [3]: 129 µM
6-Phenyl-4H-thiochromen-4-one 1,1-dioxide [Compound 21d] | 276.03 | – | – | EC50 [1, 6]: 75.4 µM; EC50 [2, 7]: 691 µM; EC50 [3]: 260 µM
6-Phenyl-4H-thiochromen-4-one 1,1-dioxide [Compound 21e] | 254.35 | – | – | EC50 [1, 6]: 61.4 µM; EC50 [2, 7]: 74 µM; EC50 [3]: 735 µM
O=C1C=CS(=O)(=O)c2ccccc21 [Compound 6a, 4H-Thiochromen-4-one 1,1-dioxide] | – | 717 | 137 | electrochemical behavior [5]: unexpected capacitive behavior
O=C1C=CS(=O)(=O)c2ccc(F)cc21 [Compound 6b, 6-Fluoro-4H-thiochromen-4-one 1,1-dioxide] | 274.83 | 111 | – | –
O=C1C=CS(=O)(=O)c2ccc(Cl)cc21 [Compound 6c, 6-Chloro-4H-thiochromen-4-one 1,1-dioxide] | 215.05 | 89.9 | – | –
O=C1C=CS(=O)(=O)c2ccc(Br)cc21 [Compound 6d, 6-Bromo-4H-thiochromen-4-one 1,1-dioxide] | – | 71.2 | 106 | –
O=C1C=CS(=O)(=O)c2cc(Br)ccc21 [Compound 6e, 7-Bromo-4H-thiochromen-4-one 1,1-dioxide] | 252.48 | 76.3 | – | –
O=C1C=CS(=O)(=O)c2c(Br)cccc21 [Compound 6f, 8-Bromo-4H-thiochromen-4-one 1,1-dioxide] | 318.45 | 82.8 | 149 | –
CC1=CC(=O)c2ccccc2S1(=O)=O [Compound 11a, 2-Methyl-4H-thiochromen-4-one 1,1 dioxide] | 59.12 | 140 | 35.6 | –
O=C1C(Cc2ccccc2Cl)=CS(=O)(=O)c2ccccc21 [Compound 14a, 3-(2-Chlorobenzyl)-4H-thiochromen-4-one 1,1-dioxide] | 83.61 | 71.2 | 289 | –
O=C1C(Cc2ccc(Cl)cc2)=CS(=O)(=O)c2ccccc21 [Compound 14b, 3-(4-Chlorobenzyl)-4H-thiochromen-4-one 1,1-dioxide] | – | 50.6 | 63.6 | EC50 [2, 10]: 63.6 µM
O=C1C(Cc2ccco2)=CS(=O)(=O)c2ccccc21 [Compound 17a, 3-(Furan-2-yl-methyl)-4H-thiochromen-4-one 1,1-dioxide] | – | 70.2 | 72.9 | EC50 [2, 10]: 72.9 µM
O=C1C(Cc2cccs2)=CS(=O)(=O)c2ccccc21 [Compound 17b, 3-(Thiophen-2-yl-methyl)-4H-thiochromen-4-one 1,1-dioxide] | 12.70 | 99.3 | 16.5 | EC50 [2, 10]: 16.5 µM
O=C1C=CS(=O)(=O)c2ccc(-c3cc(C(F)(F)F)cc(C(F)(F)F)c3)cc21 [Compound 21a, 6-(3,5-Bis(trifluoromethyl)phenyl) 4 H-thiochromen-4-one 1,1-dioxide] | 83.61 | 71.2 | 289 | –
O=C1C=CS(=O)(=O)c2cc(-c3cc(C(F)(F)F)cc(C(F)(F)F)c3)ccc21 [Compound 21b, 7-(3,5-Bis(trifluoromethyl)phenyl)-4H-thiochromen-4-one 1,1-dioxide] | 49.16 | 98.1 | 102 | –
O=C1C=CS(=O)(=O)c2c1cccc2-c1cc(C(F)(F)F)cc(C(F)(F)F)c1 [Compound 21c, 8-(3,5-Bis(trifluoromethyl)phenyl)-4H-thiochromen-4-one 1,1-dioxide] | 23.20 | 71.4 | 9.3 | EC50 [2, 10]: 9.3 µM
